High-throughput results as filed in PubChem.
The list is not random: actives were taken first. Their share in the collection is about 1.7%.
PfHsp90 yeast 2 – inhibits growth of yeast expressing Plasmodium falciparum Hsp90. AID 504621. actives 0.32% (n = 310,000). S. cerevisiae expressing PfHsp90, BacTiter-Glo ATP, 48 h; yeast lacking PDR1 and PDR3 efflux regulators. inhibition, % at 9.4 µM;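 active = every replicate shows inhibition above about 80%, whatever the replicate mean, limit read from the data; inconclusive = mean inhibition reaches the set limit but some replicate falls short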;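 also: 0% = DMSO neutral controls and 100% = 20 µM radicicol positive controls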
SKKanGAS inh – inhibitors of SKKanGAS S. pyogenes growth in kanamycin (SK-promoter or general growth effect). BacTiter-Glo, 6 h. inhibition, % at 7.5 µM. actives 1.3% (n = 300,000). AID 1662;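 active = mean replicate score, as percent of positive control median, at least 50; inconclusive = mean below 50 but one replicate at or above 50; inactive = mean and every replicate below 50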;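 also: strain carries kanamycin resistance gene driven by streptokinase promoter and grows in 40 µg/ml kanamycin; loss of luminescence reflects streptokinase promoter inhibition or plain growth inhibition; 0% = median of DMSO wells and 100% = positive control at its reference dose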
CSC inhib – cancer stem cell inhibition. cancer stem cell-like cells viability, luminescence. inhibition, % at 7.5 µM. actives 1.1% (n = 300,000). AID 2717; in the data active = inhibition above about 75%; inconclusive = no clear call, values can overlap the other calls; tested in HMLE shEcad cells
FN deposit inh – fibronectin deposition inhibition; inhibition, % at 12.6 µM; AH1F fibroblasts, Alexa488-fibronectin deposition fluorescence, overnight; actives 0.086% (n = 350,000);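 active = mean inhibition across replicates of 30% or more, regardless of how many single replicates reach that level; inconclusive = mean under 30% yet at least half of replicates reach 30%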;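 also: positive control wells lacked labelled fibronectin entirely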
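Assay system: AH1F fibroblast monolayer, labelled fibronectin deposition. Amount: 10000 cells per well. Also added: labelled fibronectin 24 nM. Compound: single-point pinned compound. Incubation: cell attachment 1 h, compound and FN exposure overnight. Detection: fluorescence after three HBSS washes, excitation 485 nm, emission 525 nm. Read-out: inhibition of fibronectin deposition signal.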
PglD DTNB – PglD (C. jejuni) enzyme inhibition; AID 602405; purified PglD enzyme, DTNB colorimetric CoA detection; inhibition, % at 12.5 µM; actives 0.098% (n = 360,000); in the data active = inhibition above about 16%, passing the limit was not always enough; inconclusive = no clear call, values can overlap the other calls
Rtt109 HAT inh – C. albicans Rtt109 histone acetyltransferase inhibition; AID 540336; Q5AAJ8; inhibition, % at 34.9 µM; actives 0.16% (n = 330,000); purified Rtt109/Vps75, ThioGlo CoA-SH fluorescence, 4 h;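 active = inhibition of at least 50% in every replicate; inconclusive = best replicate reaches 50% inhibition but some replicates fall short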
Target sequence (Q5AAJ8 whole entry, looked up): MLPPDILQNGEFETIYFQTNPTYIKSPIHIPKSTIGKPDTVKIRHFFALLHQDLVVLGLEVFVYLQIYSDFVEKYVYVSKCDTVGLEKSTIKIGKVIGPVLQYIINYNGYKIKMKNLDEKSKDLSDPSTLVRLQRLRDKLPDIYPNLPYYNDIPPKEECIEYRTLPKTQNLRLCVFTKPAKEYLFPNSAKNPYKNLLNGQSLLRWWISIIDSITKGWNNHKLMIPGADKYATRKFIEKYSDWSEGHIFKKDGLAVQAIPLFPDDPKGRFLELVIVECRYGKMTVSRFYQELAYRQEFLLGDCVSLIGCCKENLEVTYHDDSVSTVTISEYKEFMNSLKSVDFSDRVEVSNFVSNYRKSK
* = called active by the depositor; ? = inconclusive; / = no result given.

SMILES	PfHsp90 yeast 2	SKKanGAS inh	CSC inhib	FN deposit inh	PglD DTNB	Rtt109 HAT inh
O=C(Cn1nnc(-c2ccccc2)n1)N/N=C/c1cc([N+](=O)[O-])ccc1O	-51	101*	-10	-2	0	-4
COc1ccc(N2CCN(C(=O)CSc3nnc(-c4cccnc4)n3-c3ccc(F)cc3)CC2)cc1	0	-14	-10	-2	8	6
CC(C(=O)N1CCCC1)N(c1ccccc1)S(C)(=O)=O (centres undefined)	23	-10	-7	-7	3	2
O=C(/C=C/c1cccc([N+](=O)[O-])c1)Nc1cccc(NC(=O)c2ccco2)c1	1	-1	14	5	/	8
O=C(C[C@@H]1C=C[C@H](NS(=O)(=O)c2ccccc2F)[C@H](CO)O1)NCCCN1CCOCC1	/	/	/	-4	1	/
O=C(Nc1ccnn1C1CCN(C(=O)c2ccc(F)cc2)CC1)C1CCOC1 (centres undefined)	-14	52*	-1	5	2	1
COC(=O)c1ccc(-n2c(C)cc(C(=O)CSc3ccc(NC(C)=O)cc3)c2C)cc1	5	4	-7	-7	/	1
O=C(Cc1cccnc1)N1CC(=O)N2[C@H](C1)[C@@H](c1ccc(C#CC3CC3)cc1)[C@@H]2CO	/	/	/	-1	/	/
Cc1noc(C)c1NC(=O)Nc1ccc2c(c1)C(=O)N([C@H](C)CO)C[C@@H](C)[C@@H](CN(C)Cc1ccncc1)OCCCC[C@@H](C)O2	/	/	/	/	-1	/
COc1ccc(Oc2cn[nH]c2-c2ccc(OCC(=O)NN)cc2O)cc1	-8	88*	/	-14	-4	-3
CCOc1ccc(Cc2nnc(SCC(=O)Nc3ccc(OC)cc3)n(N)c2=O)cc1	-45	-5	/	-3	5	3
CCN(c1ccccc1)S(=O)(=O)c1ccc(C(=O)Nc2nnc(C3CC3)o2)cc1	0	78*	32	1	/	-1
COc1ccc(C(=O)Nc2c3c(nn2-c2ccc(Cl)cc2)CS(=O)(=O)C3)cc1	14	-4	8	-6	1	20
Clc1ccc(-c2nc(N3CCCCC3)nc3ccccc23)cc1	4	90*	1	5	-7	-34
Cc1ccc(C(=O)NNC(=S)NC(=O)c2ccccc2)cc1	-5	99*	12	-6	/	15
O=C(C[C@@H]1C[C@H]2c3cc(NC(=O)C4CCOCC4)ccc3O[C@H]2[C@H](CO)O1)NCc1ccc(Cl)cc1	/	/	/	-2	0	/
C[C@@H]1CN(C)C(=O)c2cc(N(C)C)ccc2O[C@H]1CN(C)C	/	/	/	5	/	/
COc1cccc(-c2nnc(NC(=O)c3cccc(F)c3)o2)c1	-37	87*	34	-4	1	22
C=C[C@@H]1c2c(F)cccc2N(S(=O)(=O)c2ccc(C)cc2)[C@H](c2ccc(C(=O)OC)cc2)C1(C#N)C#N	-8	/	15	11	0	-4
CCC(=O)N[C@@H]1C=C[C@@H](CC(=O)OC)O[C@@H]1CO	/	/	/	5	7	/
COc1ccc(S(=O)(=O)N(C)C[C@H]2Oc3ccc(NC(=O)c4ccncc4)cc3CC(=O)N([C@H](C)CO)C[C@H]2C)cc1	/	/	/	7	-3	/
O=C(Nc1ccc(O)c(-c2nc3ccccc3o2)c1)C1(c2ccc(Br)cc2)CCCC1	13	7	84*	9	/	-25
Cc1[nH]n2c(=O)cc(-c3ccc([N+](=O)[O-])cc3)nc2c1-c1ccccc1	10	102*	-9	2	-4	40
O=C(N/N=C/c1cc(Cl)cc([N+](=O)[O-])c1O)NC12CC3CC(CC(C3)C1)C2	-154	50*	82*	-2	/	5
Cc1ccc(Sc2ccc(/C=C3/C(=O)NN(c4ccccc4)C3=O)o2)cc1	-16	-6	89*	-3	/	13
SMILES	PfHsp90 yeast 2	SKKanGAS inh	CSC inhib	FN deposit inh	PglD DTNB	Rtt109 HAT inh
C[n+]1ccc(/C=N/Nc2nc(Cl)c(C#N)c(Cl)c2Cl)cc1	-1	91*	-7	5	-4	6
Oc1ccccc1-c1nc(NC2CCCC2)c2ccccc2n1	115*	24	26	2	-10	2
Cc1n[nH]c(C)c1Sc1ccccc1N=Cc1cc(Cl)cc([N+](=O)[O-])c1O	-27	0	13	/	17	-2
O=C(/C=C/c1ccccc1)NC(=S)NNC(=O)c1ccco1	-8	76*	-12	/	7	-9
Cc1cccc(NC(=O)c2nc[nH]c2C(=O)N[C@@H](Cc2ccccc2)C(=O)OCc2ccccc2)c1	31	64*	-12	-17	-3	-2
Cc1ccc(S(=O)(=O)N(C(=O)c2ccncc2)c2ccc(OC(=O)c3ccncc3)cc2)c(C)c1	89*	-18	-3	6	/	5
O=C(Nc1cccc(-c2csc(Nc3ccccc3)n2)c1)c1ccccc1	-46	41	100*	8	9	-1
CCCOc1ccc(C(=O)C(CN2CCCC2)c2ccccc2)cc1 (centres undefined)	25	-2	101*	1	/	-5
CCCCn1c(NC(=O)c2ccccc2Cl)c(C#N)c2nc3ccccc3nc21	78*	39	59	-5	9	6
FC(F)(F)c1cccc(NC(=S)NC(c2ccccc2)c2ccccc2)c1	-21	12	36	4	-1	-2
CCCC(=O)Nc1ccc2c(c1)C(=O)N(C)C[C@H](OC)[C@@H](C)CN(CCC(F)(F)F)[C@@H](C)CO2	/	/	/	-4	-2	/
CO[C@@H]1CN(C)C(=O)c2ccc(NS(=O)(=O)c3cn(C)cn3)cc2OC[C@@H](C)NC[C@H]1C	/	/	/	4	1	/
C=CCn1c(O)c(N=Nc2ccccc2)c2ccccc21	5	0	-2	-1	1	5
CCN1C(=O)C(CC(=O)Nc2ccc(Br)cc2)N(CCCc2ccccc2)C1=S (centres undefined)	-5	92*	-15	/	0	27
O=C(Nc1ccc2c(c1)[C@@H]1C[C@@H](CC(=O)N3CCCCC3)O[C@@H](CO)[C@@H]1O2)C1CCOCC1	/	/	/	/	4	/
Cc1ccc(O)c(C(=O)CC(=O)c2ccc(C(C)(C)C)cc2)c1	19	95*	10	-3	-1	-19
COc1cc(N=c2ssnc2Cl)cc(OC)c1	-50	14	11	-8	0	1
COc1cc(NC(=O)Nc2cccc(Cl)c2)c(OC)cc1NC(=O)CN1CCCCC1	0	41	115*	/	3	-4
O=C(N/N=C/c1c(O)n(-c2ccccc2Cl)c(=O)c2ccccc12)C1COc2ccccc2O1 (centres undefined)	14	79*	25	/	/	-7
Cc1ccc(S(=O)(=O)N(C)C[C@@H]2Oc3ccc(NC(=O)Nc4c(C)noc4C)cc3C(=O)N([C@H](C)CO)C[C@H]2C)cc1	/	/	/	/	3	/
COc1cc2nc(SCc3ccc(Cl)cc3Cl)n(Cc3cccs3)c(=N)c2cc1OC	21	4	46	/	-3	-2
O=C(O)c1ccc(/C=C/c2ccc3cccc(O)c3n2)cc1	-31	3	/	-1	/	-3
COc1ccc(N=Cc2cc(Cc3ccccc3Cl)cc([N+](=O)[O-])c2O)cc1OC	111*	40	/	/	/	/
C[C@@H]1CCCCO[C@@H](CN(C)C(=O)CCCN(C)C)[C@@H](C)CN([C@@H](C)CO)C(=O)c2cc(NC(=O)c3ccccc3)ccc2O1	/	/	/	/	0	/
O=C(COc1ccc(C(=O)O)cc1)Nc1cccc(C(F)(F)F)c1	/	2	/	1	/	3
